Data on 48 sequences can be found in the EternaBench riboswitch data.

This data set deals with MS2 coat protein. The experiment in a line: apparent Kd, MS2 coat protein; higher = weaker binding; RNA-MaP array; FMN 200 µM where present. An outline of the steps:
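The titrant was SNAP-549-labelled MS2 coat protein, run from 0.7 or 1.5 nM in doubling steps to 3 µM. It was applied to designs transcribed by stalled E. coli RNA polymerase on Illumina sequencing-chip clusters, without ligand first and then with constant ligand, in 100 mM Tris-HCl pH 7.5, 80 mM KCl, 4 mM MgCl2, BSA, DTT, yeast tRNA and Tween-20. The apparent Kd is the median of filtered per-cluster binding-curve fits, with green signal normalised to red-channel RNA signal and control-cluster median Fmax.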

The mark [1] stands for this setting: designed as: ON switch for flavin mononucleotide, no ligand.
The mark [2] stands for this setting: ligand present: flavin mononucleotide, designed as: ON switch for flavin mononucleotide.
[3] abbreviates: designed as: OFF switch for flavin mononucleotide, no ligand.
Setting [4] is: ligand present: flavin mononucleotide, designed as: OFF switch for flavin mononucleotide.

Regarding “UUUGGGUGGCUGGAGGAUAUCCUGGUUGUUACAUGAGGAUCACCCAUGUGCCGCGCGGUGCGCUGGGAGAAGGCUGGCGGCCGUU”, the “apparent Kd” value reads like this: under setting [1], 130 nM; under setting [2], 27.6 nM.
Take “CUAUUGGCAGGAUAUGCUUUUUUAGACAUGAGGAUCACCCAUGUGAUGAAUAUUGGGUUUGCAGAAGGGCCUGAAU”: the “apparent Kd” value by setting is: under setting [3], 75.1 nM; under setting [4], 111 nM.
Turning to “AGUACUACAGGAUAUACAUGAGUGAUACUCAUAUACCUACUACAUGAGGAUCACCCAUGUAGAAGGGUAGUACA”, the “apparent Kd” value turned out to be 14.9 nM under setting [3] and 11.7 nM under setting [4].
For “ACAUGAGGAUCACCCAUGUAUACAUAGGAUAUUGAGGAUCAGGGAUGUUUUACAGGAUAUGUCUACGAGAAGGAUGCAAGUACA”, the “apparent Kd” value worked out at 33.5 nM under setting [1] and 28.6 nM under setting [2].
“GUCUGUUACGAGAAGGACAAUUGGAUGCAGGCUGUAGGAUAUCGAGGCAGACAUGAGGAUCACCCAUGUAGGCUUACGAUGGGU”: the “apparent Kd” value runs as follows: under setting [3], 11.7 nM; under setting [4], 19.1 nM.
Taken in the same sequence, the figures for “UACGGGAGUGGAGGAUAUGCGUAGUACGCUAGAGCAGAAGGCCACAUGAGGAUCACCCAUGUGUCGUCGAAUGCGAUACGCUGG” were 17.6 nM and 77.3 nM.
Turning to “GUUAUACAUGAGGAUCACCCAUGUCAAUGUAGUCGAGGAUAUGGGUAGCUAUGAGGCGUACUAGAAGGCGAGGAGU”, the “apparent Kd” value under setting [1] was determined as 77.8 nM and the “apparent Kd” value under setting [2] is 160 nM.
In the case of “CUGAUGUUAGGAUAUCAGGUUGCGCGCGAAGGCACGCAGCAUGAGAAGGAACAUGAGGAUCACCCAUGUGACGA”, the “apparent Kd” value reads like this: under setting [3], 40.6 nM; under setting [4], 132 nM.
Take “CUGGUGUGAGGAUAUCAGGGCACGCCCAAGGGCGUACCAAAUGAGAAGGCACAUGAGGAUCACCCAUGUGGGAC”: the “apparent Kd” value reads like this: under setting [3], 36.5 nM; under setting [4], 160 nM.
Taken in the same sequence, the figures for “CGAACCCGAGGAUAUCGUAAACCCGACAUGAGGAUCACCCAUGUCAUCCUCACGGCGCCACGAGAAGGCGGUGUUU” were 56.5 nM and 160 nM.
“ACAUGAGGAUCACCCAUGUGUGCAUAGGAUAUUGAGGAUUAGGGAUAUUAUUAUGGAUUUGCCCACAAGAAGGAUGAAAGUGUU”: the “apparent Kd” value by setting is: under setting [1], 17.8 nM; under setting [2], 15.7 nM.
As for “ACCAAUCACAUAGGAUAUAGAAUAUUAAAUUUUUACAUGAGGAUCACCCAUGUUUUAUUGGGAUACUAGAAGGAUGAGUAAUAA”, the “apparent Kd” value under setting [1] was determined as 113 nM and the “apparent Kd” value under setting [2] was 108 nM.
For “UUUUAGUCAGGAUAUACAUUUUUUUAUUUAUUUAUAAUAUUACAUGAGGAUCACCCAUGUAGAAGGGACAUUUU”, the “apparent Kd” value by setting is: under setting [3], 31.8 nM; under setting [4], 26.5 nM.
Take “UAUAACCAAGGAUAUACAUGAGGAUCACCCAUGUAAUAUAGUAUAAUAUAUGUAAAAUGUAGAAGGUGGGAUGU”: the “apparent Kd” value was 32 nM under setting [3] and 34 nM under setting [4].
Take “UGUGUGAGACAGGAUAUGCCGGUUGUGUUACUGGUAGAAGGGUCUACAUGAGGAUCACCCAUGUGGCCGGCCGG”: the “apparent Kd” value under setting [3] was 152 nM and the “apparent Kd” value under setting [4] stood at 154 nM.
Regarding “GUCAGCUCGUGAGGAUAUACAACAAUGCUUCGGCAGUGUAUUAAGAUCACAUGAGGAUCACCCAUGUAGAAGGCACGAGCUGAU”, the “apparent Kd” value under setting [3] turned out to be 7.66 nM and the “apparent Kd” value under setting [4] was found to be 73.7 nM.
“ACAUGCAUAGCGAUAUGAUCGAGAGAUCAUGUCGCAAAAUUUAGAAGGACAUGAGGAUCACCCAUGUAGGAUAUGGGAGCAUGA”: the “apparent Kd” value runs as follows: under setting [1], 43.8 nM; under setting [2], 12.9 nM.
The matching figures for “AUUUAUGUCAUAGGAUAUAUAAAUAAAUUUAUAACAUGAGGAUCACCCAUGUACUUGGGUAUUAGGUAGAAGGAUGAUAAGAAU”: 572 nM and 254 nM.
In the case of “UUUUUGUCAGGAUAUCGUUAAUUUAAUUGUUUGUAUUAGUUCGAGAAGGGACAUGAGGAUCACCCAUGUAUUUU”, the “apparent Kd” value is, setting by setting: under setting [3], 41.1 nM; under setting [4], 103 nM.
Taken in the same sequence, the figures for “CAUCUUGUGUGAGGAUAUAAUGAUAAGAGGACAUUAGAAGGCACAUGAGGAUCACCCAUGUGGCCAGGUCGGCGGCUCCAUAUA” were 11.4 nM and 17.3 nM.
The matching figures for “UGAAAUCAUGUAGGAUAUGCAUGGCGAAGCUACGCAGAAGGACAUGAGGAUCACCCAUGUUAUGGCUACCCAGUUCGGUGGCAA”: 51.8 nM and 117 nM.
As to “AACAAUCUAUCUGAGGAUAUCAUGAAAUAAACAUGAGGAUCACCCAUGUGCAGGAAAUCUGCAUAUGAGAAGGCAGAUAGAUUGA”, the “apparent Kd” value was 1340 nM under setting [1] and 56.1 nM under setting [2].
Take “AGAUGCUCGAGUCGACAUGAGGAUCACCCAUGUACAGUUAGUGAGGAUAUCUGAGACACAUAGUAGGAGAAGGCGCGAACGUGA”: the “apparent Kd” value is, setting by setting: under setting [3], 84.4 nM; under setting [4], 192 nM.
Taken in the same sequence, the figures for “UUUGCAACAUGAGGAUCACCCAUGUAGGAUAUCGCUAUUGUAAUCAUGAAACAUGAUUACAAUAGCGAGAAGGACAUAUGUCCC” were 7.56 nM and 8.59 nM.
Taken in the same sequence, the figures for “GUGCUUGUCGGAGGAUAUGGUUACAUGAGGAUCACCCAUGUUAUGCUUGGUUACUUGUUUAGUUUCCAGAAGGUCGAUUGGUUG” were 69.6 nM and 132 nM.
Regarding “GCCAUCGCAUGAGGAUAUCCUCAGCUUUGCUGAGGAGAAGGCAUGUCAAUAGACAUGAGGAUCACCCAUGUAGUUAAGAUGGCA”, the “apparent Kd” value reads like this: under setting [1], 692 nM; under setting [2], 81.3 nM.
The matching figures for “CUAGCGAGUGAGAAGGCCAGCUUUUAUACAUGAGGAUCACCCAUGUAGCCCUAAAGGGUAUGCAUGGAGGAUAUCACGAGCCUG”: 11.7 nM and 7.03 nM.
Taken in the same sequence, the figures for “CGGCCCUAUCGAGGAUAUAAGUCUAGGACAUGAGGAUCACCCAUGUAUGUCUUAGAAGGCGAUAGGGCCAGCCUGUUACAGGCA” were 29.7 nM and 6.23 nM.
Taken in the same sequence, the figures for “GCAUACAUUCGAGGAUAUCGGUGAACAAAUUAACGAGAAGGCGAUAUAAUUUUUAAUCUUAUAAACAUGAGGAUCACCCAUGUA” were 21.8 nM and 19.5 nM.
For “UUUGGGUGGCUGGAGGAUAUCCUGGUUGUUACAUGAGGAUCACCCAUGUGCCGCGCGGUUCGCGAGGAGAAGGCUGGCGGCCGUU”, the “apparent Kd” value under setting [1] stood at 147 nM and the “apparent Kd” value under setting [2] came out at 33.6 nM.
Consider “UCGGCGCGAGGAUAUACGUUUGCUCUUUUUCGUUUUUGUGUACAUGAGGAUCACCCAUGUAGAAGGCGCGCCGC”, for which the “apparent Kd” value is 17.9 nM under setting [3] and 63.7 nM under setting [4].
Taken in the same sequence, the figures for “AGGGCGGGAGGAUAUCCAAUAUAUGACAUGAGGAUCACCCAUGUUUCCACUCGUACCUCCGGAGAAGGCCCGCCCA” were 24.4 nM and 22.3 nM.
“AAGCUGCGCCAGAAGGGACCGACAUGAGGAUCACCCAUGUCCACAAGAGUCAGGAUAUGGCGUGGAGGCUCGUUUAUGUCCAAG”: the “apparent Kd” value runs as follows: under setting [1], 13.1 nM; under setting [2], 5.44 nM.
Regarding “GGGUACGCAGGAUAUACAUGAAAAAAAAAAAAAAAAAAAAAACAUGAGGAUCACCCAUGUAGAAGGGCGUAUCC”, the “apparent Kd” value under setting [3] is 232 nM and the “apparent Kd” value under setting [4] is 571 nM.
The matching figures for “GGUACUCAAAGAGUACCAAUACGAACAUGAGGAUCACCCAUGUAGGAUAUGCUACUCAAAGAGUAGCAGAAGGACAUGUGAAAU”: 71.5 nM and 380 nM.
As for “UGCAUGUGAGGAUAUGUGUACUGUUUUUUGUUUAGAUGUACACAGAAGGCACAUGAGGAUCACCCAUGUAGUAC”, the “apparent Kd” value under setting [3] turned out to be 95.8 nM and the “apparent Kd” value under setting [4] worked out at 22.4 nM.
In the case of “UCCGGGUGCCAGAAGGGAGAUGGUUCGGAGGUCUCAGGAUAUGGCACAUGAGGAUCACCCAUGUGUUUACGUAAUUACAUGAGA”, the “apparent Kd” value under setting [3] was 20.9 nM and the “apparent Kd” value under setting [4] was 21.6 nM.
For the sequence “AAAAAAAAGGGUGAGGAUAUAGAAAAAAAAACAUGAGGAUCACCCAUGUGAAAAAAAAAAAAAAGCUAGAAGGCACAAAAAAAAAA”, the “apparent Kd” value runs as follows: under setting [1], 243 nM; under setting [2], 162 nM.
Regarding “AAGUUCUGAGGAUAUACAUAGAUUUACAUGAGGAUCACCCAUGUUCCUCUAUGUAUUAAUGUAGAAGGCAGAAGAA”, the “apparent Kd” value worked out at 24.4 nM under setting [3] and 185 nM under setting [4].
For “UCAUUUCAGUAAGGAUAUUAAUUCAUGACGAUACAUGAGGAUCACCCAUGUUAAGAAGGUACUAAUACAAAUAAUGCAUUGUUC”, the “apparent Kd” value under setting [3] turned out to be 12.4 nM and the “apparent Kd” value under setting [4] amounted to 11.2 nM.
As to “UUUAUAUUCAGAGGAUAUUAAAGUAGUAUAACAUAAGAAGGCUGUUUGUUUUGUAAAGUAAUUCUACAUGAGGAUCACCCAUGU”, the “apparent Kd” value under setting [1] was found to be 20.9 nM and the “apparent Kd” value under setting [2] stood at 17 nM.
Regarding “UCUUAUUGCAAGGAUAUGCAAUUUAUUUUUUAUGCAGAAGGUGCAACAUGAGGAUCACCCAUGUUUCCGGGCAU”, the “apparent Kd” value is, setting by setting: under setting [3], 13.8 nM; under setting [4], 18.6 nM.
Consider “GGGUACAUCGGAGGAUAUCAUGUCAAUACAUGAGGAUCACCCAUGUCGAUGGAGACAUCGGAGAUUGAGAAGGCCGAUGUACCG”, for which the “apparent Kd” value by setting is: under setting [1], 66.5 nM; under setting [2], 6.99 nM.
Turning to “AAGAAACAUGAGGAUCACCCAUGUAAAUAAAACACAGGAUAUCGAAUAUGGGAGAUUUAACGAGAAGGGUGAAGAA”, the “apparent Kd” value under setting [1] was 100 nM and the “apparent Kd” value under setting [2] was determined as 56.6 nM.
As to “UUACUACAUGAGGAUCACCCAUGUCAGGAUAUUGUCUAUACUUUGGAAUAUGUGUCGACAAGAAGGGACUAUAU”, the “apparent Kd” value came out at 23.5 nM under setting [3] and 39.9 nM under setting [4].
As to “CAGCGAUAGCUGAAUGGUACAUCCGAGGAUAUUCAUAAACAACAUGAGGAUCACCCAUGUAAUUGGGAGAAGGCGGAUGUACCU”, the “apparent Kd” value under setting [1] turned out to be 23.1 nM and the “apparent Kd” value under setting [2] was found to be 5.97 nM.
In the case of “AUCCGGCGUGUAGGAUAUGGAAACGAUUAGGAUCCAGAAGGACAUGAGGAUCACCCAUGUACAUGUAAACAGUCAUCACCGGAA”, the “apparent Kd” value is 14.5 nM under setting [3] and 52.2 nM under setting [4].
On to “ACAUGAGGAUCACCCAUGUUAAAUUAGGAUAUUUGACUGCACAUGAGGUUCACCCAUGUUCUACCGAAGAAGGGAUAAAUAAUU”, for which the “apparent Kd” value reads like this: under setting [1], 49 nM; under setting [2], 50 nM.

Broadly, the apparent Kd is the concentration giving half-maximal binding under the conditions of the assay.
